Each structure is given as a SMILES string.

Usually Inhibition stands for the share of the control response that was lost under treatment. A word on the inhibition in vivo: it is the drop in the measured response relative to a control, in per cent.

Type in all cases: functional, Cricetulus griseus
Experiment [1] concerns Cricetinae gen. sp. Description: In vivo HNE inhibitory activity of lung hemorrhage in 6-8 hamsters. Details: concentration or dose not given beside the values. In outline:
(§1)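 Hamsters dosed orally at 1, 1.5, 2 or 4 h before intratracheal instillation of HNE (25 µg). Animals were killed 1 h after HNE and lungs lavaged with saline. BAL hemoglobin was read spectrophotometrically at 536-546 nm. % inhibition of hemorrhage is relative to vehicle-treated animals, given as mean ± SEM of 6-8 hamsters, with p < 0.05 as significance.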

Experiment [2] has as its system Cricetinae gen. sp. Put plainly: In vivo percent inhibition of lung hemorrhage in 6-8 hamsters after administration of 25 mg/kg 1 hr before intratracheal instillation of HNE (25 ug). In outline: as §1
Experiment [3] concerns Cricetinae gen. sp. Description: In vivo percent inhibition of lung hemorrhage in 6-8 hamsters administration of 25 mg/kg 2 hr before intratracheal instillation of HNE (25 ug). A digest of the protocol: as §1
The subject of experiment [4] is Cricetinae gen. sp. Description: In vivo percent inhibition of lung hemorrhage in 6-8 hamsters administration of 25 mg/kg 4 hr before intratracheal instillation of HNE (25 ug). A digest of the protocol: as §1
Experiment [5] concerns Cricetinae gen. sp. Description: In vivo percent inhibition of lung hemorrhage in 6-8 hamsters administration of 25 mg/kg 1 hour before intratracheal instillation of HNE (25 ug). In outline:
as §1

The test system of experiment [6] is Cricetinae gen. sp. Description: In vivo percent inhibition of lung hemorrhage in 6-8 hamsters administration of 25 mg/kg 2 hours before intratracheal instillation of HNE (25 ug). In outline:
as §1

For experiment [7], the system named is Cricetinae gen. sp. Description: In vivo percent inhibition of lung hemorrhage in 6-8 hamsters administration of 25 mg/kg 1 hr before intratracheal instillation of HNE (25 ug). In outline: as §1

In the experiment with Cricetinae gen. sp. [1], `CC(C)C(NC(=O)[C@@H]1CCCN1C(=O)[C@@H](NC(=O)c1ccc(C(=O)N2CCOCC2)cc1)C(C)C)C(=O)C(F)(F)C(F)(F)F` (stereo not given in full) gave an Inhibition of 74%. The same measure, in the same setting: to `CC(C)C(NC(=O)C1CC(O)CN1C(=O)[C@@H](NC(=O)c1ccc(C(=O)N2CCOCC2)cc1)C(C)C)C(=O)C(F)(F)C(F)(F)F` (stereo not given in full) belongs 0%. `CC(C)C(NC(=O)[C@H]1CCN1C(=O)[C@@H](NC(=O)c1ccc(C(=O)N2CCOCC2)cc1)C(C)C)C(=O)C(F)(F)C(F)(F)F` (stereo not given in full) returned an Inhibition in the experiment on Cricetinae gen. sp. [1] of 79%. In the experiment with Cricetinae gen. sp. [2], this molecule had an inhibition in vivo at 25 mg/kg of 57%.

On to `CC(C)C(NC(=O)[C@H]1CC(OCc2ccccc2)CN1C(=O)[C@@H](NC(=O)c1ccc(C(=O)N2CCOCC2)cc1)C(C)C)C(=O)C(F)(F)C(F)(F)F` (stereo not given in full), for which the Inhibition in the experiment on Cricetinae gen. sp. [1] worked out at 7%. On the same count and under the same terms, then `CC(C)C(NC(=O)[C@@H]1CSCN1C(=O)[C@@H](NC(=O)c1ccc(C(=O)N2CCOCC2)cc1)C(C)C)C(=O)C(F)(F)C(F)(F)F` (stereo not given in full), with 0%. Consider `CC(=O)OC1CC(C(=O)NC(C(=O)C(F)(F)C(F)(F)F)C(C)C)N(C(=O)[C@@H](NC(=O)c2ccc(C(=O)N3CCOCC3)cc2)C(C)C)C1` (stereo not given in full), for which, in the experiment on Cricetinae gen. sp. [1], the Inhibition is 0%. Besides, the inhibition in vivo at 25 mg/kg with Cricetinae gen. sp. [3] and in the experiment on Cricetinae gen. sp. [4] was 0% throughout. Molecule `CC(C)C(NC(=O)[C@@H]1CCCN1C(=O)[C@@H](NC(=O)c1ccc(C(=O)N2CCOCC2)cc1)C(C)C)C(=O)C(F)(F)C(F)(F)C(F)(F)F` (stereo not given in full) returned an Inhibition in the experiment on Cricetinae gen. sp. [1] of 47%. Besides, the values for the inhibition in vivo at 25 mg/kg in the experiment with Cricetinae gen. sp. [5] and in the experiment on Cricetinae gen. sp. [6] were 30% and 25%, respectively. In the experiment on Cricetinae gen. sp. [1], `CC(C)C(NC(=O)C1CCCCN1C(=O)[C@@H](NC(=O)c1ccc(C(=O)N2CCOCC2)cc1)C(C)C)C(=O)C(F)(F)C(F)(F)F` (stereo not given in full) displayed an Inhibition of 54%. Also, the inhibition in vivo at 25 mg/kg is 43% with Cricetinae gen. sp. [7] and 39% in the experiment on Cricetinae gen. sp. [3].

The record behind these values is ChEMBL document CHEMBL1131010, “Inhibition of human neutrophil elastase. 4. Design, synthesis, X-ray crystallographic analysis, and structure-activity relationships for a series of P2-modified, orally active peptidyl pentafluoroethyl ketones” (J Med Chem, 1998).
